# Compound activity: PubChem BioAssay, several laboratories
# This is a sample that favours compounds with a hit; in the whole collection about 1.5% have one here.
# JMJD2C inh: inhibitors of GASC-1 histone demethylase, primary screen, biochemical, fluorescence, DELFIA europium | 330,000 compounds, 0.069% hits | AID 2099, 2009 | Lysine-specific demethylase 4C (Homo sapiens), Q9H3R0 | GST-JMJD2C(1-420) H3K9me3 demethylation | inhibition, % at 2.35 µM;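 active means more than half of a compound's replicate wells show inhibition beyond 50%, single wells judged on their own value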;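 further: signal counts dimethyl H3K9 product captured on neutravidin plate; 0% = median of DMSO wells and 100% = 0.3 times that DMSO median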
# Target sequence (Q9H3R0 1-420 limits assumed): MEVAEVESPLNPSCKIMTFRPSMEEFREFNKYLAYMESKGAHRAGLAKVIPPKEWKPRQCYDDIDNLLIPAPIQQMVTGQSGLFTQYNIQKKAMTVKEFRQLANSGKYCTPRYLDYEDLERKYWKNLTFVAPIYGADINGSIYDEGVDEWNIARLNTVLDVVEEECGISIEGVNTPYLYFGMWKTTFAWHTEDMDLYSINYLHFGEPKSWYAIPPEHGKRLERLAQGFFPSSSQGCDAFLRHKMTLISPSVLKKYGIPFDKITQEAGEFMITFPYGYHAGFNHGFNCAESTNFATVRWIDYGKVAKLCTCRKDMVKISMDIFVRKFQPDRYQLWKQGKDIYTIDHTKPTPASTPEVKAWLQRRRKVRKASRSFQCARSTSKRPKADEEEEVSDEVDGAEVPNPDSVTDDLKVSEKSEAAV
# GalR3 antagonist: GalR3 antagonists in HEK293 cells, primary screen, cell-based, fluorescence readout; AID 651719, 2012; HEK293 GalR3-CNG cAMP membrane potential fluorescence; galR3 body fused to GalR1 C-terminus; inhibition, % at 3 µM; 360,000 compounds, 0.44% hits;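 active means inhibition above the screen-wide average plus 3 SD, cut at about 13% in these data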;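 further: forskolin and galanin both at EC90 stimulate the cells; cAMP rise reported by CNG channel membrane potential dye signal; 0% = forskolin plus galanin with DMSO and 100% = forskolin alone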
# 697 NFkB inh: inhibitors of PMA/ionomycin-induced NF-kB reporter, 697 cells, primary screen, B-cell NF-kB inhibitor project, cell-based, luminescence, uHTS; 697 B-cell NF-kB luciferase reporter, 16 h; inhibition, % at 4 µM; 330,000 compounds, 0.33% hits; in the data active means inhibition above about 35%
# Jurkat NFkB inh: inhibitors of induced NF-kB luciferase reporter, primary screen, TCR NF-kB activation inhibitor project, cell-based, luminescence, uHTS | Jurkat, PMA/ionomycin-induced NF-kB luciferase reporter | inhibition, % at 4 µM | 330,000 compounds, 0.53% hits; in the data active means inhibition above about 50%
# NR2E3 ag-1: NR2E3 agonists in two-hybrid cells, primary screen, cell-based, luminescence, CHO-S, Gal4-NCOR/VP16-NR2E3 | Photoreceptor-specific nuclear receptor (Homo sapiens), Q9Y5X4 | inhibition of corepressor binding, % at 3.98 µM | 360,000 compounds, 0.35% hits | luciferase | AID 602229, 2012;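 active means inhibition above the mean of all tested compounds plus 3 SD, cut at about 70% in these data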;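 further: 0% = DMSO with NR2E3 transfected cells and 100% = cells lacking NR2E3 construct; higher means lower luciferase signal from less NR2E3 corepressor binding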
# NR2E3 ag-2: inhibitors of NR2E3-RetCOR corepressor binding, primary screen, NR2E3 agonist project, biochemical, TR-FRET, GST-NR2E3, biotin-RetCOR | Photoreceptor-specific nuclear receptor (Homo sapiens), Q9Y5X4 | 1536-well | inhibition of corepressor binding, % at 4.78 µM | 320,000 compounds, 0.12% hits | AID 2300, 2010;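 active means percent inhibition above the cutoff of mean plus 3 SD of all tested compounds, set per screening campaign, cut at about 20% in these data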;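 further: 0% = DMSO wells and 100% = biotin wells as full block of FRET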
#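 Material – GST-tagged NR2E3 plus biotinylated RetCOR corepressor · Quantity – NR2E3 fusion 1.35 nM · Times – 5 h incubation at 4 °C · Medium – pH 7.5 Tris-based buffer · Technique – TR-FRET, Eu(K)-anti-GST donor, streptavidin-D2 acceptor, ex 340, em 617/671 nm · Benchmarks – high control biotin, low control 0.6% DMSO · Format – 1536-well plates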
# NR2E3 ag confirm: NR2E3 agonists, confirmation, biochemical, TR-FRET; activation (reported as inhibition), % at 3.98 µM; AID 2379, 2010; cell-free NR2E3 corepressor release, 5 h; shares compounds with NR2E3 ag-2; 360 compounds, 39% hits; in the data active means activation above about 20%
# PPARg-NCOR2 ag: agonists of PPARg-NCOR2 corepressor interaction, counter-screen for NR2E3 agonist project, biochemical, TR-FRET. shares compounds with NR2E3 ag-2. TR-FRET PPARg-NCOR2 coregulator interaction. inhibition, % at 3.98 µM. 360 compounds, 45% hits. AID 504787, 2011; in the data active means inhibition above about 20%;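 further: 0% = DMSO vehicle and 100% = wells without protein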
# Numbers without * were called inactive; nt = not tested or not shown.
SMILES,JMJD2C inh,GalR3 antagonist,697 NFkB inh,Jurkat NFkB inh,NR2E3 ag-1,NR2E3 ag-2,NR2E3 ag confirm,PPARg-NCOR2 ag
COc1ccc2[nH]c3c(c2c1)CCN1C(=O)C(CC(=O)NCCCn2ccnc2)C[C@H](C(=O)N2CCCCC2)[C@@]31CCc1ccccc1 (stereo partly drawn),nt,-8,0,nt,9,nt,nt,nt
O=C(C1=C(O)C(=O)N(CCN2CCOCC2)C1c1cccc(Br)c1)c1cc2ccccc2o1 (stereo not drawn),-39,-10,1,12,-21,35*,52*,57*
O=C(C1=C(O)C(=O)N(CCc2ccccc2)C1c1ccncc1)c1cc2ccccc2o1 (stereo not drawn),9,-5,4,6,-9,34*,31*,31*
COc1cccc(N2CCN(c3nc(C)c(C)c(=O)[nH]3)CC2)c1,4,-8,1,-5,-27,0,nt,nt
O=C(C1=C(O)C(=O)N(CCCN2CCOCC2)C1c1ccccn1)c1cc2ccccc2o1 (stereo not drawn),-1,10,4,17,-8,34*,16,22*
C[C@@H]1NC(=O)N[C@@H]1CCCCCC(=O)O,-14,-3,24,6,-4,76*,77*,72*
COc1cc(/C=C(/C#N)c2ccc(F)cc2)ccc1OCc1ccc(C(=O)O)o1,11,-4,-16,-3,-7,0,nt,nt
Cc1ccc(C)c(NC(=O)CSc2nnc(NC(=O)C3CC3)s2)c1,12,-5,0,-4,-14,3,nt,nt
Cc1noc(C)c1-c1nc(CS(=O)(=O)c2ccc(F)cc2)no1,-3,4,11,-9,-19,1,nt,nt
CC(C)CNC(=O)c1ccc2c(c1)C(=O)N(Cc1ccco1)C2=O,-5,-5,9,-3,-5,5,nt,nt
CN1CCN(CC(=O)N/N=C\c2c[nH]c3ccccc23)CC1,11,-3,10,-9,nt,30*,-5,-5
O=C(C1=C(O)C(=O)N(CCCn2ccnc2)C1c1ccc(F)cc1)c1ccco1 (stereo not drawn),-22,-1,4,9,-8,36*,4,2
CN1CCN(C(=O)c2ccc(Cc3cn(C)c4ccccc34)nc2)CC1,nt,-1,nt,nt,16,nt,nt,nt
CC1CCC(NC(=O)c2ccc(COc3ccccc3)o2)CC1 (stereo not drawn),1,-5,-24,-16,-10,4,nt,nt
O=C(O)c1ccc2c(c1)C(=O)/C(=C\c1ccco1)C2=O,-13,-7,5,0,-25,38*,10,26*
COC1=CC(=O)OC(c2cccc(C(F)(F)F)c2)C1 (stereo not drawn),nt,-5,nt,nt,nt,nt,nt,nt
COc1ccc(NC(=O)CCNS(=O)(=O)c2cc(Br)ccc2Br)cc1S(N)(=O)=O,-22,-9,-8,-6,12,23*,-8,-7
Cc1ccc(C(=O)Nc2nc3ccccc3c(=O)s2)cc1,3,-4,-83,-52,6,23*,43*,46*
O=C(/C=C/c1ccco1)NC(=S)Nc1ccc(C(=O)O)cc1,-2,-11,-1,5,-38,20*,5,8
COc1cccc2cc(C(=O)C3=C(O)C(=O)N(CCN4CCOCC4)C3c3cccs3)oc12 (stereo not drawn),9,2,8,0,5,24*,21*,18
COc1cccc(CNC(=O)[C@H]2CCCN2C(=O)[C@H]2CCCN2C(=O)c2ccc(Cl)cc2)c1,nt,-4,nt,nt,nt,nt,nt,nt
Cc1cccc(NC(=O)c2cccc3c2-c2ccccc2C3=O)n1,-12,-2,0,4,-7,4,nt,nt
O=S(=O)(O)c1cccc2c(N=Nc3ccc(O)c4ncccc34)cccc12,-2,nt,nt,nt,6,2,nt,nt
N#Cc1c(-c2ccco2)nc(SCC(=O)Nc2cccc(Cl)c2)[nH]c1=O,10,-13,-6,-13,-27,26*,7,22*
Cn1c(=S)[nH]c2c(c1=O)C(C)(C)Cc1ccccc1-2,-13,-2,nt,nt,15,39*,41*,35*
SMILES,JMJD2C inh,GalR3 antagonist,697 NFkB inh,Jurkat NFkB inh,NR2E3 ag-1,NR2E3 ag-2,NR2E3 ag confirm,PPARg-NCOR2 ag
COc1cccc(C2/C(=C(/O)c3ccc4c(c3)OCO4)C(=O)C(=O)N2CCN2CCOCC2)c1 (stereo not drawn),-4,1,-23,0,-11,30*,29*,27*
CCCCCn1c(SCC#N)nc2cc(C(=O)NCC3CCCO3)ccc2c1=O (stereo not drawn),7,1,0,8,4,22*,1,6
O=C(NN1C(=O)/C(=C/C=C/c2ccco2)SC1=S)c1ccncc1,-14,0,-1,-14,-16,25*,1,8
C#CCOCCOCCOCCNc1nc(N2CCN(C(=O)CCCCCCCCCCNC(=O)Cn3cc(CCCCCN)nn3)CC2)nc(N2CCN(C(=O)CCCCCCCCCCNC(=O)Cn3cc(C[C@@H](C)O)nn3)CC2)n1,nt,nt,-19,8,-15,1,nt,nt
CN(C)C(=O)c1ccc(NC(=O)CC2SC(N3CCCC3)=NC2=O)cc1 (stereo not drawn),-1,-2,5,10,-45,3,nt,nt
COC(=O)CSc1nc2c(cnn2-c2ccc(F)cc2)c(=O)[nH]1,4,-7,-2,-4,-2,-4,nt,nt
O=c1[nH]c(Nc2ccccc2)cc2ccccc12,-2,-2,2,-16,0,27*,-5,0
COc1ccc(S(=O)(=O)N(C)CC(=O)N2CCC(C)CC2)cc1Cl,7,0,-3,-2,-11,22*,-9,-6
CN(Cc1ccccc1)c1nccn2ccnc12,nt,-1,nt,nt,2,nt,nt,nt
CCCCOC(=O)CSC1=C(C#N)C(c2ccccc2OCC)C(C#N)C(=O)N1 (stereo not drawn),65,nt,-8,7,11,22*,-6,36*
COCCCN1C(=O)C(O)=C(C(=O)c2ccco2)C1c1ccccc1 (stereo not drawn),3,-1,5,-2,1,22*,20,17
Cc1nn(CCc2nn[nH]n2)c2nc(-c3ccc(Br)cc3)cc(C(F)(F)F)c12,3,-2,-24,-5,4,25*,37*,33*
CCCCNS(=O)(=O)c1cccc(NC(=O)[C@@H]2O[C@H](CO)[C@@H](O)[C@H]2O)c1,nt,-5,nt,nt,-3,nt,nt,nt
